One may read the IC50 as the concentration needed to halve the response being measured. Usually CC50 stands for the concentration giving 50% cytotoxicity. Read a high CC50 as better tolerance by the cells.

The subject of the first experiment is MT4. The experiment is described as follows: Inhibition of CD4 antigen expression in MT4 cells. Type of experiment: functional, cell-based. The conditions noted are these: Homo sapiens, read-out: IC50. The method in brief:
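MT-4 cells were labelled with FITC-conjugated anti-CD4 mAb to read surface CD4 by mean fluorescence intensity. IC50 is the concentration giving 50% loss of cell-surface CD4. Top concentrations tested were 15 or 75 µM. Where 50% reduction was not reached, the value is reported as a lower limit based on the highest concentration used.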
Consider `C=C1CN(S(=O)(=O)c2ccc(C)cc2)CCCN(CC2CCCCC2)CCCN(S(=O)(=O)c2cccc3c(N(C)C)cccc23)C1`, for which the IC50 came to 610 nM.
On the same count and under the same terms, the figure for `C=C1CN(S(=O)(=O)c2ccc(Br)cc2)CCCN(C(=O)OCC)CCCN(S(=O)(=O)c2ccc(Br)cc2)C1` is 12400 nM; for `C=C1CN(S(=O)(=O)c2ccc(OC)cc2)CCCN(Cc2ccccc2)CCCN(S(=O)(=O)c2ccc(OC)cc2)C1` it is 220 nM; for `C=C1CN(S(=O)(=O)c2ccc(C)cc2)CCCN(Cc2ccccc2)CCCN(S(=O)(=O)c2cccc3c(N(C)C)cccc23)C1` it is 1300 nM.
The same measure, in the same setting: the figure for `C=C1CN(S(=O)(=O)c2ccc(OC)cc2)CCCN(CCC(C)C)CCCN(S(=O)(=O)c2ccc(OC)cc2)C1` is 290 nM.
Same read-out and setting: the figure for `C=C1CN(S(=O)(=O)c2ccc(OC)cc2)CCCNCCCN(S(=O)(=O)c2ccc(OC)cc2)C1` is 5300 nM.

The same experiment, now with this note: Homo sapiens, read-out: Log IC50 (converted).
For the compound `C=C1CN(S(=O)(=O)c2ccc(C)cc2)CCCN(CC2CCCCC2)CCCN(S(=O)(=O)c2cccc3c(N(C)C)cccc23)C1`, the IC50 is 617 nM.
Still for that read-out and setting: for `C=C1CN(S(=O)(=O)c2ccc(Br)cc2)CCCN(C(=O)OCC)CCCN(S(=O)(=O)c2ccc(Br)cc2)C1` the value was 12300 nM.
Take `C=C1CN(S(=O)(=O)c2ccc(OC)cc2)CCCN(Cc2ccccc2)CCCN(S(=O)(=O)c2ccc(OC)cc2)C1`: the IC50 is 219 nM.
Regarding `C=C1CN(S(=O)(=O)c2ccc(C)cc2)CCCN(Cc2ccccc2)CCCN(S(=O)(=O)c2cccc3c(N(C)C)cccc23)C1`, the IC50 was 1290 nM.
Still for that read-out and setting: the figure for `C=C1CN(S(=O)(=O)c2ccc(OC)cc2)CCCN(CCC(C)C)CCCN(S(=O)(=O)c2ccc(OC)cc2)C1` is 288 nM; for `C=C1CN(S(=O)(=O)c2ccc(OC)cc2)CCCNCCCN(S(=O)(=O)c2ccc(OC)cc2)C1` it is 5250 nM.

The next experiment has as its system MT4. Put plainly: Cytotoxicity against MT4 cells. Type of experiment: functional. The conditions noted are these: Homo sapiens.
Regarding `C=C1CN(S(=O)(=O)c2ccc(C)cc2)CCCN(CC2CCCCC2)CCCN(S(=O)(=O)c2cccc3c(N(C)C)cccc23)C1`, the CC50 was found to be 49 µM.
Compound `C=C1CN(S(=O)(=O)c2ccc(Br)cc2)CCCN(C(=O)OCC)CCCN(S(=O)(=O)c2ccc(Br)cc2)C1` displayed a CC50 of 29 µM.
Compound `C=C1CN(S(=O)(=O)c2ccc(OC)cc2)CCCN(Cc2ccccc2)CCCN(S(=O)(=O)c2ccc(OC)cc2)C1` came in with a 50% cytotoxic concentration (CC50) of 26 µM.
Still for that read-out and setting: for `C=C1CN(S(=O)(=O)c2ccc(C)cc2)CCCN(Cc2ccccc2)CCCN(S(=O)(=O)c2cccc3c(N(C)C)cccc23)C1` the value was more than 75 µM.
With `C=C1CN(S(=O)(=O)c2ccc(OC)cc2)CCCN(CCC(C)C)CCCN(S(=O)(=O)c2ccc(OC)cc2)C1`, half-maximal cytotoxicity (CC50) was put at 53 µM. In other words, the double-digit micromolar range.
Still for that read-out and setting: the figure for `C=C1CN(S(=O)(=O)c2ccc(OC)cc2)CCCNCCCN(S(=O)(=O)c2ccc(OC)cc2)C1` is 43 µM.

For the next experiment, the system named is Human immunodeficiency virus 1. The experiment is described as follows: Antiviral activity against HIV1 NL4.3 in MT4 cells. Type of experiment: functional, organism-based. The conditions noted are these: Human immunodeficiency virus 1, NL4.3, MT4.
In turn, `C=C1CN(S(=O)(=O)c2ccc(C)cc2)CCCN(CC2CCCCC2)CCCN(S(=O)(=O)c2cccc3c(N(C)C)cccc23)C1` displayed an IC50 of 1800 nM.
On the same count and under the same terms, the figure for `C=C1CN(S(=O)(=O)c2ccc(OC)cc2)CCCN(Cc2ccccc2)CCCN(S(=O)(=O)c2ccc(OC)cc2)C1` is 620 nM.
On the same count and under the same terms, for `C=C1CN(S(=O)(=O)c2ccc(C)cc2)CCCN(Cc2ccccc2)CCCN(S(=O)(=O)c2cccc3c(N(C)C)cccc23)C1` the value was 9500 nM; for `C=C1CN(S(=O)(=O)c2ccc(OC)cc2)CCCN(CCC(C)C)CCCN(S(=O)(=O)c2ccc(OC)cc2)C1`, 630 nM; for `C=C1CN(S(=O)(=O)c2ccc(OC)cc2)CCCNCCCN(S(=O)(=O)c2ccc(OC)cc2)C1`, 6300 nM.

Values taken from ChEMBL document CHEMBL1149461, “Synthesis and structure-activity relationship studies of CD4 down-modulating cyclotriazadisulfonamide (CADA) analogues” (J Med Chem, 2006).
